Reference: ChEMBL document CHEMBL1148725, “2,2,2-Trichloro-N-({2-[2-(dimethylamino)ethyl]-1,3-dioxo-2,3-dihydro-1H-benzo[de]isoquinolin- 5-yl}carbamoyl)acetamide (UNBS3157), a novel nonhematotoxic naphthalimide derivative with potent antitumor activity” (J Med Chem, 2007)
Activity calls are given as the source filed them. No cut-off for these calls is given here.

Key:
Mus musculus [1] = assay: Hematotoxicity in B6D2F1 mouse assessed as RBC count at 10 mg/kg, po; format: organism-based; parameters: dose 10 mg/kg, route oral; details: in vivo
Mus musculus [2] = assay: Hematotoxicity in B6D2F1 mouse assessed as WBC count at 10 mg/kg, po; format: organism-based; parameters: dose 10 mg/kg, route oral; details: in vivo
Mus musculus [3] = assay: Hematotoxicity in B6D2F1 mouse assessed as RBC count at 20 mg/kg, po; format: organism-based; parameters: dose 20 mg/kg, route oral; details: in vivo
Mus musculus [4] = assay: Hematotoxicity in B6D2F1 mouse assessed as platelet count at 20 mg/kg, po; format: organism-based; parameters: dose 20 mg/kg, route oral; details: in vivo
Mus musculus [5] = assay: Hematotoxicity in B6D2F1 mouse assessed as RBC count at 5 mg/kg, iv; format: organism-based; parameters: dose 5 mg/kg, route intravenous; details: in vivo
[6] = Antiproliferative activity against Hs683 cells after 72 hrs by MTT assay; format: functional, cell-based, Homo sapiens, Hs 683
Procedure, shortened: (§1)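 Cells cultured with each compound for three days; growth then read by the MTT colorimetric assay and reported as IC50 (µM).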

HCT-15 = assay: Antiproliferative activity against HCT15 cells after 72 hrs by MTT assay; format: functional, cell-based, Homo sapiens; procedure, shortened: as §1
L1210 [7] = assay: Antitumor activity in L1210 cells xenografted B6D2F1 mouse at 5 mg/kg, ip relative to control; format: functional; details: route intraperitoneal
Procedure, shortened: (§2)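 Mice grafted with L1210 leukaemia cells on day 0, then dosed i.p. four times weekly on days 1-4 and 8-11. Five mice per group. Outcome is %T/C, the median survival of treated over control. Kruskal-Wallis test followed by Dunn comparisons against control.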

L1210 [8] = assay: Antitumor activity in L1210 cells xenografted B6D2F1 mouse at 10 mg/kg, ip relative to control; format: functional; details: route intraperitoneal; procedure, shortened: as §2
[9] = Toxicity in ip dosed B6D2F1 mouse; format: organism-based; details: in vivo
Procedure, shortened: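 Acute MTD was set by a single i.p. dose to groups of three healthy female B6D2F1 mice, at 2.5, 5, 10, 20, 40, 80 and 160 mg/kg. The MTD is the dose just below the lowest dose that killed at least one mouse.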

[10] = Antitumor activity against mouse MXT-HI cells xenografted in B6D2F1 mouse at 20 mg/kg, ip relative to control; format: functional; details: route intraperitoneal
Procedure, shortened: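 MXT-HI mammary adenocarcinoma grafted s.c. onto female B6D2F1 mice. Dosing i.p., five injections weekly for three weeks from day 14 post-graft. Nine mice per group. Tumour surface area measured, and survival expressed as %T/C, the ratio of treated to control median survival time.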

Mus musculus [11] = assay: Hematotoxicity in B6D2F1 mouse assessed as WBC count at 10 mg/kg, iv; format: organism-based; parameters: dose 10 mg/kg, route intravenous; details: in vivo
Mus musculus [12] = assay: Hematotoxicity in B6D2F1 mouse assessed as platelet count at 10 mg/kg, iv; format: organism-based; parameters: dose 10 mg/kg, route intravenous; details: in vivo
Mus musculus [13] = assay: Hematotoxicity in B6D2F1 mouse assessed as platelet count at 5 mg/kg, po; format: organism-based; parameters: dose 5 mg/kg, route oral; details: in vivo
Mus musculus [14] = assay: Hematotoxicity in B6D2F1 mouse assessed as WBC count at 5 mg/kg, po; format: organism-based; parameters: dose 5 mg/kg, route oral; details: in vivo
Mus musculus [15] = assay: Toxicity in B6D2F1 mouse at 40 mg/kg, ip; format: organism-based; parameters: dose 40 mg/kg, route intraperitoneal; details: in vivo
L1210 [16] = assay: Antitumor activity in L1210 cells xenografted B6D2F1 mouse at 20 mg/kg, ip relative to control; format: functional; details: route intraperitoneal; procedure, shortened: as §2
Mus musculus [17] = assay: Hematotoxicity in B6D2F1 mouse assessed as RBC count at 10 mg/kg, iv; format: organism-based; parameters: dose 10 mg/kg; details: in vivo
MCF7 [18] = assay: Antiproliferative activity against MCF7 cells after 72 hrs by MTT assay; format: functional, cell-based, Homo sapiens; details: Homo sapiens, MCF7, 72 h; procedure, shortened: as §1
Mus musculus [19] = assay: Hematotoxicity in B6D2F1 mouse assessed as WBC count at 20 mg/kg, po; format: organism-based; parameters: dose 20 mg/kg, route oral; details: in vivo
[20] = Antiproliferative activity against U373MG cells after 72 hrs by MTT assay; format: functional, cell-based, Homo sapiens, U-373MG ATCC; procedure, shortened: as §1
Mus musculus [21] = assay: Hematotoxicity in B6D2F1 mouse assessed as platelet count at 10 mg/kg, po; format: organism-based; parameters: dose 10 mg/kg, route oral; details: in vivo
L1210 [22] = assay: Antitumor activity in L1210 cells xenografted B6D2F1 mouse at 40 mg/kg, ip relative to control; format: functional; details: route intraperitoneal; procedure, shortened: as §2
Mus musculus [23] = assay: Hematotoxicity in B6D2F1 mouse assessed as RBC count at 5 mg/kg, po; format: organism-based; parameters: dose 5 mg/kg, route oral; details: in vivo
A549 = assay: Antiproliferative activity against A549 cells after 72 hrs by MTT assay; format: functional, cell-based, Homo sapiens; procedure, shortened: as §1
Mus musculus [24] = assay: Hematotoxicity in B6D2F1 mouse assessed as platelet count at 5 mg/kg, iv; format: organism-based; parameters: dose 5 mg/kg, route intravenous; details: in vivo
L1210 [25] = assay: Antitumor activity in L1210 cells xenografted B6D2F1 mouse at 2.5 mg/kg, ip relative to control; format: functional; details: route intraperitoneal; procedure, shortened: as §2
LoVo = assay: Antiproliferative activity against LoVo cells after 72 hrs by MTT assay; format: functional, cell-based, Homo sapiens; procedure, shortened: as §1
Mus musculus [26] = assay: Hematotoxicity in B6D2F1 mouse assessed as WBC count at 5 mg/kg, iv; format: organism-based; parameters: dose 5 mg/kg, route intravenous; details: in vivo
[27] = molecular target: DNA topoisomerase 2-alpha (Homo sapiens) (UniProt P11388); assay: Inhibition of human topoisomerase 2-mediated kinetoplast DNA […] at 50 uM
Chain of DNA topoisomerase 2-alpha (Homo sapiens) (P11388 whole entry): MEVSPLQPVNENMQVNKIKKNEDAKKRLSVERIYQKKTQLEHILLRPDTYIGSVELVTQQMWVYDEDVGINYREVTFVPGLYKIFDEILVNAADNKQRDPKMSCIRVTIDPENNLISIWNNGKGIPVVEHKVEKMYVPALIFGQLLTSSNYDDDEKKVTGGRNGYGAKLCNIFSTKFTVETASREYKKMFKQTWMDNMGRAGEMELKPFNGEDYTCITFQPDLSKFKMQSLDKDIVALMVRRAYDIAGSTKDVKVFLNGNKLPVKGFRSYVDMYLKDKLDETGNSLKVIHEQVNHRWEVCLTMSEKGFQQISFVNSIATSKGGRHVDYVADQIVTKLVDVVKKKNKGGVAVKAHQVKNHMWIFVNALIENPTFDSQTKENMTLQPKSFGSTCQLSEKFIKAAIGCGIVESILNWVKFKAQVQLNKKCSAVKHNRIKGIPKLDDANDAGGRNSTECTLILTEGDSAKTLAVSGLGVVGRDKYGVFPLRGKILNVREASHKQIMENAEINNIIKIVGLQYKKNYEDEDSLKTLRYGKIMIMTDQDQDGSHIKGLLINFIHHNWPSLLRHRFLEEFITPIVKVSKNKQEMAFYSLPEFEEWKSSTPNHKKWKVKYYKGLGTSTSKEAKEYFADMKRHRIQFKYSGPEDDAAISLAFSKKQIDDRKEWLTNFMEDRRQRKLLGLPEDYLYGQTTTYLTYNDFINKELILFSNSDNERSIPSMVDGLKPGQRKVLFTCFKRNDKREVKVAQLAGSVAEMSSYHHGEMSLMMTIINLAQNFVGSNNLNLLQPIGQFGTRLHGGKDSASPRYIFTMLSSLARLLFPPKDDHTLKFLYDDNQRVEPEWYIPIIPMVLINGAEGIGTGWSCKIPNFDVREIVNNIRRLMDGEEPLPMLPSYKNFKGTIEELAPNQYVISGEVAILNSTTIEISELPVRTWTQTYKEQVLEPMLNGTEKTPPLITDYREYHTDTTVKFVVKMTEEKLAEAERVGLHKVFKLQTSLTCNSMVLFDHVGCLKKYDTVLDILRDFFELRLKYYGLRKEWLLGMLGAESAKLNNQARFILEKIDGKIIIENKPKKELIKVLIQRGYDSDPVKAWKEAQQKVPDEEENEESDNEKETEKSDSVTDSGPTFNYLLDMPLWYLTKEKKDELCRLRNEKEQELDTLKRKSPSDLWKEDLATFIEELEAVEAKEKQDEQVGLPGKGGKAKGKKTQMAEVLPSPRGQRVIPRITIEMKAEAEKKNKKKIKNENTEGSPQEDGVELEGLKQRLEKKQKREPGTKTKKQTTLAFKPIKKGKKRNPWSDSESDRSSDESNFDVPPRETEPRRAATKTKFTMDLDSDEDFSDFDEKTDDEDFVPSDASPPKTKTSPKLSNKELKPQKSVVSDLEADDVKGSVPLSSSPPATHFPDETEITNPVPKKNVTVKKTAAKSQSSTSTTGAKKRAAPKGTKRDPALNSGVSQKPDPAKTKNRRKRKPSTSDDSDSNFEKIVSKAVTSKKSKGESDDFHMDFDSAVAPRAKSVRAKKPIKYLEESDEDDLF
Procedure, shortened: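 Topoisomerase II strand-passage activity by kDNA decatenation; compounds at 50 µM; catenated networks stay in wells, decatenated kDNA enters ethidium bromide-stained agarose gel; no-enzyme and no-drug reactions as controls.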

MCF7 [28] = assay: Induction of apoptosis in human MCF7 cells assessed as p53 activation; format: functional, cell-based
Procedure, shortened: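 MCF-7 cells treated and p53 activation assessed by immunoblotting, with tubulin as loading control. Adriamycin (2.5 µM, 24 h) served as positive control.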

[29] = molecular target: T1, DNA topoisomerase 1 (Homo sapiens) (UniProt P11387); assay: Inhibition of human topoisomerase 1 by DNA unwinding test
T1 sequence (whole entry): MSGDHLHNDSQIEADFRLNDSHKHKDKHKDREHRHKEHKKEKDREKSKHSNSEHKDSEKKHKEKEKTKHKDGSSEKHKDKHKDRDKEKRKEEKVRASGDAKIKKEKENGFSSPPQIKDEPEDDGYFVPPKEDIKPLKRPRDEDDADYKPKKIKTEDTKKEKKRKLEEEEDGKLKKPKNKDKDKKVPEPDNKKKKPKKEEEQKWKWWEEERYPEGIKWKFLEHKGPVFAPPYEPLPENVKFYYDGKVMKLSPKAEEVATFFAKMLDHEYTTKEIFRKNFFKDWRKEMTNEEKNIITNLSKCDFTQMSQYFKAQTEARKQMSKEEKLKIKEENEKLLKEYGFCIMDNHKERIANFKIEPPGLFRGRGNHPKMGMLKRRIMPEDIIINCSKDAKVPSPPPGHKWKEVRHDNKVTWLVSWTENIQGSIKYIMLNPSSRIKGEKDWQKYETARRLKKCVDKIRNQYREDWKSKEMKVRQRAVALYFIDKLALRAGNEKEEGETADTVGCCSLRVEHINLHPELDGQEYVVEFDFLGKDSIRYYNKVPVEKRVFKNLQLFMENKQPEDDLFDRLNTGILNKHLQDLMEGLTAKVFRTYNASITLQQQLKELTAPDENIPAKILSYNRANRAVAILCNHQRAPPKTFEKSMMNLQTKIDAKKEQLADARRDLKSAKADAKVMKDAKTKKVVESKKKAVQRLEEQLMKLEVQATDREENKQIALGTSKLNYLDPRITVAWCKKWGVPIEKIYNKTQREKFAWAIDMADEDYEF
Procedure, shortened: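 DNA unwinding assay: relaxed pBR322 plasmid converted to supercoiled form in presence of topoisomerase I; compounds at final 4–32 µM (one up to 15–55 µM); ethidium bromide-stained agarose gels; UC50 taken as concentration shifting relaxed band to midpoint between supercoiled and relaxed states.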

Homo sapiens = organism: Homo sapiens; assay: Inhibition of human topoisomerase 2 at 50 uM by plasmid linearization assay
L1210 [30] = assay: Antitumor activity in L1210 cells xenografted B6D2F1 mouse at 80 mg/kg, ip relative to control; format: functional; details: route intraperitoneal; procedure, shortened: as §2
L1210 [31] = assay: Antitumor activity in L1210 cells xenografted B6D2F1 mouse at 120 mg/kg, ip relative to control; format: functional; details: route intraperitoneal; procedure, shortened: as §2
Mus musculus [32] = assay: Toxicity in B6D2F1 mouse at 120 mg/kg, ip; format: organism-based; parameters: dose 120 mg/kg, route intraperitoneal; details: in vivo
Procedure, shortened: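 Healthy female B6D2F1 mice, 10 per group, dosed i.p. in DMSO/saline (5:95 v/v) three times weekly for five weeks at two levels set relative to MTD; sacrificed 3 days after final dose; platelet, RBC and WBC counted by Coulter counter.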

Mus musculus [33] = assay: Hematotoxicity in ip dosed B6D2F1 mouse assessed as decrease in platelet count; format: organism-based; details: in vivo
Procedure, shortened: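 Healthy female B6D2F1 mice, 10 per group, dosed i.p. three times weekly for five weeks at two dose levels set relative to MTD. Vehicle DMSO/saline 5:95 v/v. Killed 3 days after the last dose; blood platelet, RBC and WBC counts taken with a Coulter counter.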

CN(C)CCN1C(=O)c2cccc3cc(N)cc(c23)C1=O [AMONAFIDE]
Activity (Mus musculus [1]): 10.05 10^6 /uL
Activity (Mus musculus [2]): 3.06 10^3 /uL
Activity (Mus musculus [3]): 9.54 10^6 /uL
Activity (Mus musculus [4]): 806 10^3 /uL
Activity (Mus musculus [5]): 8.59 10^6 /uL
IC50 ([6]; hs 683): 3.9 µM
IC50 (HCT-15; hct-15): 5.2 µM
Activity (L1210 [7]): 140%
Activity (L1210 [8]): 122%
MTD [9]: 40 mg/kg
Activity [10]: 143%
Activity (Mus musculus [11]): 3.07 10^3 /uL
Activity (Mus musculus [12]): 390 10^3 /uL
Activity (Mus musculus [13]): 892 10^3 /uL
Activity (Mus musculus [14]): 3.26 10^3 /uL
Activity (Mus musculus [15]): Toxic
Activity (L1210 [16]): 121%
Activity (Mus musculus [17]): 9.54 10^6 /uL
IC50 (MCF7 [18]): 5.8 µM
Activity (Mus musculus [19]): 2.93 10^3 /uL
IC50 ([20]; u-373mg atcc): 3.5 µM
Activity (Mus musculus [21]): 916 10^3 /uL
Activity (L1210 [22]): 49%
Activity (Mus musculus [23]): 9.82 10^6 /uL
IC50 (A549; a549): 3.8 µM
Activity (Mus musculus [24]): 461 10^3 /uL
Activity (L1210 [25]): 109%
IC50 (LoVo; lovo): 2.7 µM
Activity (Mus musculus [26]): 3.33 10^3 /uL

CN(C)CCN1C(=O)c2cccc3cc(/N=C\c4cc(O)ccc4O)cc(c23)C1=O
Activity [27]: Active
Activity (MCF7 [28]): Active
UC50 [29]: 13 µM
Activity (Homo sapiens): Active

CN(C)CCN1C(=O)c2cccc3cc(/N=C\c4ccc5c(c4)OCO5)cc(c23)C1=O
Activity (L1210 [30]): 288%
IC50 ([6]; Homo sapiens, Hs 683, 72 h): > 10 µM
IC50 (HCT-15; Homo sapiens, HCT-15, 72 h): 9 µM
Activity (L1210 [8]): 115%
MTD [9]: 80 mg/kg
Activity (L1210 [31]): 41%
Activity (Mus musculus [32]): Toxic
Activity (L1210 [16]): 150%
IC50 (MCF7 [18]): > 10 µM
IC50 ([20]; Homo sapiens, U373 MG, 72 h): > 10 µM
Activity (Mus musculus [33]): Toxic
Activity (L1210 [22]): 165%
IC50 (A549; Homo sapiens, A549, 72 h): > 10 µM
IC50 (LoVo; Homo sapiens, LoVo, 72 h): 8.3 µM
